Consider 8 molecules from ChEMBL document CHEMBL4342411, “Novel multitarget 5-arylidenehydantoins with arylpiperazinealkyl fragment: Pharmacological evaluation and investigation of cytotoxicity and metabolic stability” (Bioorg Med Chem, 2019).

The inhibition is how much of the control response was suppressed. Broadly, the pKi is the negative decadic logarithm of the Ki, by convention in mol/L. A word on the Emax: it is the size of the effect at its maximum, as opposed to the concentration needed. What is called pIC50 is the IC50 on a negative log10 scale, so that one unit is a factor of ten. In general, half-life refers to the time in which the quantity being followed falls by half.

The structures appear in SMILES notation. pIC50, pKi: −log10 of the molar value.

5-hydroxytryptamine receptor 6 (Homo sapiens), sequence (P50406 whole entry): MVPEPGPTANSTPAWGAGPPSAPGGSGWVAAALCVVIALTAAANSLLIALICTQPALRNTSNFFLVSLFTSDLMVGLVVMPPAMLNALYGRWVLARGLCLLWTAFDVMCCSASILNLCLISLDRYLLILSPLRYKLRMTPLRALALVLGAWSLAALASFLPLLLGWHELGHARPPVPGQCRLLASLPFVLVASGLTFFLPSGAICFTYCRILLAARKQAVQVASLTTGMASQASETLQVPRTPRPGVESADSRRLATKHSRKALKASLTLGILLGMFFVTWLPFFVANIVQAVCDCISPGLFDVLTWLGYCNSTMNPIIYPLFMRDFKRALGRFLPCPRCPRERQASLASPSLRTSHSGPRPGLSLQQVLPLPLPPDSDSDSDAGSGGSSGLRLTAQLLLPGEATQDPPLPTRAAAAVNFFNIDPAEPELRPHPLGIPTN

One data set addresses 5-hydroxytryptamine receptor 6 (Homo sapiens) (UniProt P50406). Description: Displacement of [3H]-LSD from human recombinant 5-HT6 receptor expressed in CHO cells at 10^-6 M incubated for 60 mins by microbeta2 scintillation counter relative to control. Type of data set: cell-based.
Conditions: not given
Put shortly: (§1)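 Radioligand displacement from recombinant human receptor membranes, tested at two final concentrations (10^-6 and 10^-7 M), with scintillation counting. Results were expressed as percent inhibition of specific binding.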
For `COc1ccc(/C=C2\NC(=O)N(CCCCN3CCN(c4ncccn4)CC3)C2=O)cc1OC`, the inhibition came to 0%.
On the same count and under the same terms, in the case of `COc1ccc(/C=C2\NC(=O)N(CCCN3CCN(c4ccccc4OC)CC3)C2=O)cc1OC1CCCC1` it was 13%; in that of `COc1ccc(/C=C2\NC(=O)N(CCCCN3CCN(c4ccccc4OC)CC3)C2=O)cc1OC`, 9%; in that of `COc1ccc(/C=C2\NC(=O)N(CCCN3CCN(c4ncccn4)CC3)C2=O)cc1OC`, 15%.

Another data set deals with 3',5'-cyclic-AMP phosphodiesterase 4B (Homo sapiens) (UniProt Q07343). As to the kind of experiment: Inhibition of human recombinant full length N-terminal GST-tagged PDE4B1 expressed in baculovirus infected Sf9 cells at 10^-5 M using cAMP as substrate incubated for 20 mins followed by substrate addition by luciferase assay relative to control.
3',5'-cyclic-AMP phosphodiesterase 4B (Homo sapiens), sequence (Q07343 whole entry): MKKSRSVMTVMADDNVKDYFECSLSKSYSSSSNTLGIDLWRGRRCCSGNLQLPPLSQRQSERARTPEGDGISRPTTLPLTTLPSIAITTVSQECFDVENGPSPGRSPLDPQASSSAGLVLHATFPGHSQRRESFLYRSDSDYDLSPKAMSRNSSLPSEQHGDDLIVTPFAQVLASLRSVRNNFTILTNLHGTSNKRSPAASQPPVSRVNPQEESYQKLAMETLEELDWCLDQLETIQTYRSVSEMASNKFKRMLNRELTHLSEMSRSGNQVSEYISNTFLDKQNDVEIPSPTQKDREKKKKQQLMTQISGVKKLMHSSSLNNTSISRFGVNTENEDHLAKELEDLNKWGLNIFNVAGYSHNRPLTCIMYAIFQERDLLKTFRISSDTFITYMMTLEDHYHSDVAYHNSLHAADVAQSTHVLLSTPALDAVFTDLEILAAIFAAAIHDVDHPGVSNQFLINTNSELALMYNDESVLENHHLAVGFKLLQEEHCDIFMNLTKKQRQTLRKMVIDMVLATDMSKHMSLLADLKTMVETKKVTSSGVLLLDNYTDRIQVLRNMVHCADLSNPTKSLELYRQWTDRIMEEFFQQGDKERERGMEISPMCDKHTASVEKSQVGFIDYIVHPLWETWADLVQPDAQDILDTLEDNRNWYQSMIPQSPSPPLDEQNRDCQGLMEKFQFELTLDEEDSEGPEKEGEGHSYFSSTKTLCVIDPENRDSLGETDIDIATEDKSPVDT
Conditions: not given
For `COc1ccc(/C=C2\NC(=O)N(CCCCN3CCN(c4ncccn4)CC3)C2=O)cc1OC`, the inhibition was 14%.
Take `COc1ccc(/C=C2\NC(=O)N(CCCN3CCN(c4ccccc4OC)CC3)C2=O)cc1OC1CCCC1`: the inhibition turned out to be 3%.
Still for that read-out and setting: in the case of `COc1ccc(/C=C2\NC(=O)N(CCCCN3CCN(c4ccccc4OC)CC3)C2=O)cc1OC` it was 8%.
On the same count and under the same terms, in the case of `COc1ccc(/C=C2\NC(=O)N(CCCN3CCN(c4ncccn4)CC3)C2=O)cc1OC` it was 1%.

In the next data set the target is T1, 5-hydroxytryptamine receptor 1A (Homo sapiens, UniProt P08908).
T1 sequence (P08908 whole entry): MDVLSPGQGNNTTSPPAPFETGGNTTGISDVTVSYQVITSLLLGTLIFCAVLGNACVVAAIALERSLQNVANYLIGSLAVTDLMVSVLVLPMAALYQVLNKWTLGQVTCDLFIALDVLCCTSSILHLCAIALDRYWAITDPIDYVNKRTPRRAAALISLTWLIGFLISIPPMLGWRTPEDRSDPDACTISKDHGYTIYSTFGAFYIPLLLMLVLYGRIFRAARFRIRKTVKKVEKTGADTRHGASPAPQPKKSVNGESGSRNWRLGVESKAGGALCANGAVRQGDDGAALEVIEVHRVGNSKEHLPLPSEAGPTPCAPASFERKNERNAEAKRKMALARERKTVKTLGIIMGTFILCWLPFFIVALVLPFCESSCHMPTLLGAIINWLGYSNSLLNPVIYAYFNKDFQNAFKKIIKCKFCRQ
As to the kind of experiment: Displacement of [3H]-8-OH-DPAT from human recombinant 5-HT1A receptor expressed in HEK293 cells incubated for 60 mins by microbeta2 scintillation counter. It counts as cell-based.
Conditions: not given
In the case of `COc1ccc(/C=C2\NC(=O)N(CCCCN3CCN(c4ncccn4)CC3)C2=O)cc1OC`, the negative logarithm of the Ki (pKi) is 7.35.
As to `COc1ccc(/C=C2\NC(=O)N(CCCN3CCN(c4ccccc4OC)CC3)C2=O)cc1OC1CCCC1`, the negative-log Ki (pKi) was 7.43.
As to `COc1ccc(/C=C2\NC(=O)N(CCCCN3CCN(c4ccccc4OC)CC3)C2=O)cc1OC`, the pKi is 8.15.
The same measure, in the same setting: next, `COc1ccc(/C=C2\NC(=O)N(CCCN3CCN(c4ncccn4)CC3)C2=O)cc1OC`: 7.92.

In another data set the target is T2, 5-hydroxytryptamine receptor 7 (Homo sapiens, UniProt P34969). Description: biochemical. It counts as cell-based, CHO.
T2 sequence (P34969 whole entry): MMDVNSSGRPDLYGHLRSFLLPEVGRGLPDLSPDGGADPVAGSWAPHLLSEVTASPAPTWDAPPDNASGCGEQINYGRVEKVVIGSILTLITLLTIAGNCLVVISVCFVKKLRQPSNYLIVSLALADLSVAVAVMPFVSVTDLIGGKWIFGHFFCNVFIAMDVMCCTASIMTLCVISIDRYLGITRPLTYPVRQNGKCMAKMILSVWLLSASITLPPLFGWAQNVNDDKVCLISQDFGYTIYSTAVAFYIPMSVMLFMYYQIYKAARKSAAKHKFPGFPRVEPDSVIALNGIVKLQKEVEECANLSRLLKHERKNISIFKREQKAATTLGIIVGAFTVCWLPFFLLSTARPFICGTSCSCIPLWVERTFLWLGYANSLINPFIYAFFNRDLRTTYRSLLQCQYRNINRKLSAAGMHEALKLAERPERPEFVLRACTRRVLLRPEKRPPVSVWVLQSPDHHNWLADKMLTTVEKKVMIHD
Conditions: not given
With `COc1ccc(/C=C2\NC(=O)N(CCCCN3CCN(c4ncccn4)CC3)C2=O)cc1OC`, the pKi is 6.03.
Still for that read-out and setting: in the case of `COc1ccc(/C=C2\NC(=O)N(CCCN3CCN(c4ccccc4OC)CC3)C2=O)cc1OC1CCCC1` it was 8.22.
Same read-out and setting: next, `COc1ccc(/C=C2\NC(=O)N(CCCCN3CCN(c4ccccc4OC)CC3)C2=O)cc1OC`: 7.80.
The same measure, in the same setting: in the case of `COc1ccc(/C=C2\NC(=O)N(CCCN3CCN(c4ncccn4)CC3)C2=O)cc1OC` it was 7.13.

A further data set has as its target 5-hydroxytryptamine receptor 6 (Homo sapiens) (UniProt P50406). As to the kind of experiment: Displacement of [3H]-LSD from human recombinant 5-HT6 receptor expressed in CHO cells at 10^-7 M incubated for 60 mins by microbeta2 scintillation counter relative to control. Type of data set: cell-based.
Conditions: not given
Put shortly:
as §1
For orientation: Loss of bound radioactivity is the signal in a displacement assay; it reports binding, not function.
On to `COc1ccc(/C=C2\NC(=O)N(CCCCN3CCN(c4ncccn4)CC3)C2=O)cc1OC`, for which the inhibition is 0%.
On the same count and under the same terms, next, `COc1ccc(/C=C2\NC(=O)N(CCCN3CCN(c4ccccc4OC)CC3)C2=O)cc1OC1CCCC1`: 0%.
On the same count and under the same terms, in the case of `COc1ccc(/C=C2\NC(=O)N(CCCCN3CCN(c4ccccc4OC)CC3)C2=O)cc1OC` it was 0%; in that of `COc1ccc(/C=C2\NC(=O)N(CCCN3CCN(c4ncccn4)CC3)C2=O)cc1OC`, 8%.

A further data set has as its target T2, 5-hydroxytryptamine receptor 7. Description: Antagonist activity at human recombinant 5-HT7 receptor expressed in CHOK1 cells measured after 60 mins in the presence of serotonin by LANCE TR-FRET assay relative to control.
Conditions: not given
It counts as cell-based. A general note: In TR-FRET formats the signal depends on donor and acceptor labels being close together.
Turning to `CC1CCN(CC[C@H]2CCCN2S(=O)(=O)c2cccc(O)c2)CC1`, the maximum response (Emax) turned out to be 8%.

The next data set has as its system SW480. Description: Cytotoxicity against human SW480 cells assessed as growth inhibition measured after 72 hrs by MTT assay. Type of data set: functional, cell-based. The settings on record: SW480, 72 h. Put shortly: (§2)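 Cells were seeded at 1 × 10^4 per well: SW480 in MEM, PC3 in RPMI 1640, HaCaT in DMEM high glucose, each with 10% FBS. Compounds were added at 10–140 µM and incubated for 72 h. MTT was then added at 0.5 mg/mL in serum-free medium for 4 h at 37 °C. Formazan was dissolved in DMSO/isopropanol (1:1) and read at 570 nm. IC50 was given in µM; untreated cells served as control.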
Background: Formazan colour is commonly taken as a measure of viable cells.
For the molecule `COc1cccc2c1C(=O)c1c(O)c3c(c(O)c1C2=O)C[C@@](O)(C(=O)CO)C[C@@H]3O[C@H]1C[C@H](N)[C@H](O)[C@H](C)O1` [DOXORUBICIN], the negative-log IC50 (pIC50) was 6.54.

A further data set relates to PC-3. Description: Cytotoxicity against human PC3 cells assessed as growth inhibition measured after 72 hrs by MTT assay. It counts as functional, cell-based. The note with it: PC-3, 72 h. The method, boiled down:
as §2
Consider `COc1cccc2c1C(=O)c1c(O)c3c(c(O)c1C2=O)C[C@@](O)(C(=O)CO)C[C@@H]3O[C@H]1C[C@H](N)[C@H](O)[C@H](C)O1` [DOXORUBICIN], for which the negative logarithm of the IC50 (pIC50) was 6.23.

A further data set concerns HaCaT. Description: Cytotoxicity against human HaCaT cells assessed as growth inhibition measured after 72 hrs by MTT assay. It counts as cell-based.
Conditions: not given
Put shortly:
as §2
Take `COc1cccc2c1C(=O)c1c(O)c3c(c(O)c1C2=O)C[C@@](O)(C(=O)CO)C[C@@H]3O[C@H]1C[C@H](N)[C@H](O)[C@H](C)O1` [DOXORUBICIN]: the pIC50 is 6.63.

The target in a further data set is 5-hydroxytryptamine receptor 2A (Homo sapiens) (UniProt P28223).
5-hydroxytryptamine receptor 2A (Homo sapiens), sequence (P28223 whole entry): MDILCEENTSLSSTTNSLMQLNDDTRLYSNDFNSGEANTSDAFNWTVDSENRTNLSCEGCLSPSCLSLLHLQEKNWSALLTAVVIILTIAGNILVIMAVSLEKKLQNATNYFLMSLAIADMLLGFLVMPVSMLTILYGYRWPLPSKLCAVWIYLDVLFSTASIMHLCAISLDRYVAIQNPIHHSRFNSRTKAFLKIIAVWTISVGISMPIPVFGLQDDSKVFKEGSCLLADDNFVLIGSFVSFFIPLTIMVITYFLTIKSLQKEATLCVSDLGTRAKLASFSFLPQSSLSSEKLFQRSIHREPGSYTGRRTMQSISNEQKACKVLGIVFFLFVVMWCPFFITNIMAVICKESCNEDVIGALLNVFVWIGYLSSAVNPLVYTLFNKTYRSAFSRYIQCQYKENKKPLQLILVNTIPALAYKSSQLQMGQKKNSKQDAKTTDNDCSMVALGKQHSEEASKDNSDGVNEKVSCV
Experiment: not given
The settings on record: HEK293, at 1 µM.
Molecule `COc1ccc(/C=C2\NC(=O)N(CCCCN3CCN(c4ncccn4)CC3)C2=O)cc1OC` showed an inhibition of 41%.
The same measure, in the same setting: next, `COc1ccc(/C=C2\NC(=O)N(CCCN3CCN(c4ccccc4OC)CC3)C2=O)cc1OC1CCCC1`: 96%; `COc1ccc(/C=C2\NC(=O)N(CCCCN3CCN(c4ccccc4OC)CC3)C2=O)cc1OC`: 87%.
On the same count and under the same terms, in the case of `COc1ccc(/C=C2\NC(=O)N(CCCN3CCN(c4ncccn4)CC3)C2=O)cc1OC` it was 78%.

Another data set has the same target.
Experiment: not given
The settings on record: HEK293, at 0.1 µM.
Turning to `COc1ccc(/C=C2\NC(=O)N(CCCCN3CCN(c4ncccn4)CC3)C2=O)cc1OC`, the inhibition came out at 0%.
Take `COc1ccc(/C=C2\NC(=O)N(CCCN3CCN(c4ccccc4OC)CC3)C2=O)cc1OC1CCCC1`: the inhibition was 44%.
The molecule `COc1ccc(/C=C2\NC(=O)N(CCCCN3CCN(c4ccccc4OC)CC3)C2=O)cc1OC` registered an inhibition of 31%.
On the same count and under the same terms, in the case of `COc1ccc(/C=C2\NC(=O)N(CCCN3CCN(c4ncccn4)CC3)C2=O)cc1OC` it was 23%.

The target of another data set is 3',5'-cyclic-AMP phosphodiesterase 4B (Homo sapiens) (UniProt Q07343).
Experiment: not given
The settings on record: Sf9, 10^-5.5 M.
For `COc1ccc(C2CNC(=O)C2)cc1OC1CCCC1` (centres undefined), the inhibition amounted to 84%.

Tested on in a further data set: not listed separately
Description: in vitro. The settings on record: CD1, mouse, microsomes.
The molecule `CC(C)NCC(O)COc1cccc2ccccc12` (centres undefined) [PROPRANOLOL] yielded a half-life of 1.41 h.
